≈ marks a conversion by molar mass, not a printed value. Calls of active or inactive are those of the source. The calls are words filed in the database; no cut-off is given here.
How the values were obtained:
Staphylococcus aureus [1] = assay: Antibacterial activity against methicillin-resistant Staphylococcus aureus by NCCLS method; format: functional
Candida albicans [2] = assay: Antifungal activity against fluconazole-resistant Candida albicans by NCCLS method; format: functional
Pseudomonas aeruginosa = assay: Antibacterial activity against Pseudomonas aeruginosa MTCC 201 at 100 ug/well after 24 hrs by well diffusion assay; format: functional
Procedure, shortened: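 17 h bacterial cultures swabbed onto Mueller Hinton agar; after 10 min wells were cut with a cork borer and loaded with compound from a 10 mg/mL stock, with a DMSO control. Plates were held at 37 °C for 24 h, and susceptibility was read as the diameter of the zone of inhibition in mm.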

Candida albicans [3] = assay: Antifungal activity against fluconazole-resistant Candida albicans at 100 ug/well after 24 hrs by well diffusion assay; format: functional; details: for zone of inhibition at 100 µg/disc: read-out: DIZ
Procedure, shortened: (§1)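 Agar well diffusion on Mueller Hinton agar: 17 h cultures swabbed over the surface, wells cut with a cork borer after 10 min. Each well loaded with 10 µl of a 10 mg/mL DMSO stock (100 µg/well), with a DMSO control well. Plates incubated at 37 °C for 24 h. Zone of inhibition diameter measured in mm.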

Staphylococcus aureus [4] = assay: Antibacterial activity against methicillin-resistant Staphylococcus aureus at 100 ug/well after 24 hrs by well diffusion assay; format: functional; details: for zone of inhibition at 100 µg/disc: read-out: DIZ; procedure, shortened: as §1
SAS = assay: Cytotoxicity against human SAS cells assessed as reduction in cell viability after 48 hrs by MTT assay; format: functional, cell-based
HeLa = assay: Cytotoxicity against human HeLa cells assessed as reduction in cell viability after 48 hrs by MTT assay; format: functional, cell-based

Row | SMILES | MIC (Staphylococcus aureus [1]) | MIC (Candida albicans [2]) | diameter of the inhibition zone (DIZ) (Pseudomonas aeruginosa) | zone of inhibition at 100 µg/disc (Candida albicans [3]) | zone of inhibition at 100 µg/disc (Staphylococcus aureus [4]) | diameter of the inhibition zone (DIZ) (Candida albicans [3]) | diameter of the inhibition zone (DIZ) (Staphylococcus aureus [4]) | IC50 (SAS) | IC50 (HeLa)
1 | COC(=O)[C@H](C)NC(=O)CSC1=C(C)C(=O)c2cccc(OC)c2C1=O | 125 µg/mL (≈ 331 µM) | 125 µg/mL (≈ 331 µM) | inactive | 18 mm | 18 mm |  |  |  | 
2 | CC[C@H](C)[C@H](NC(=O)CSC1=C(C)C(=O)c2cccc(OC)c2C1=O)C(=O)OC |  |  | inactive |  |  | inactive | inactive |  | 
3 | COC(=O)[C@@H](NC(=O)CSC1=C(C)C(=O)c2ccccc2C1=O)C(C)C | 15.6 µg/mL (≈ 41.6 µM) | 15.6 µg/mL (≈ 41.6 µM) | inactive | 19 mm | 19 mm |  |  | 16 µM | 20 µM
4 | COC(=O)[C@H](CC(C)C)NC(=O)CSC1=C(OC)C(=O)c2ccccc2C1=O | 7.8 µg/mL (≈ 19.2 µM) | 62.5 µg/mL (≈ 154 µM) | inactive | 19 mm | 21 mm |  |  | 25.5 µM | 63 µM
5 | COC(=O)[C@H](C)NC(=O)CSC1=C(OC)C(=O)c2ccccc2C1=O | 62.5 µg/mL (≈ 172 µM) | 62.5 µg/mL (≈ 172 µM) | inactive | 26 mm | 19 mm |  |  | 14 µM | 39 µM
6 | COC(=O)[C@H](CC(C)C)NC(=O)CSC1=C(C)C(=O)c2cccc(OC)c2C1=O | 7.8 µg/mL (≈ 18.6 µM) | 7.8 µg/mL (≈ 18.6 µM) | inactive | 25 mm | 21 mm |  |  | 78.5 µM | > 100 µM
7 | O=C1C=CC(=O)c2c(O)cccc21 |  |  | inactive |  |  | inactive | inactive |  | 
8 | COC(=O)[C@@H](NC(=O)CSC1=C(OC)C(=O)c2ccccc2C1=O)C(C)C | 15.6 µg/mL (≈ 39.9 µM) | 15.6 µg/mL (≈ 39.9 µM) | inactive | 20 mm | 18 mm |  |  | 56 µM | 93.5 µM
9 | COC(=O)CNC(=O)CSC1=C(C)C(=O)c2ccccc2C1=O | 15.6 µg/mL (≈ 46.8 µM) | 15.6 µg/mL (≈ 46.8 µM) | inactive | 22 mm | 23 mm |  |  |  | 
10 | COC(=O)[C@H](CC(C)C)NC(=O)CSC1=C(C)C(=O)c2ccccc2C1=O | 15.6 µg/mL (≈ 40.1 µM) | 15.6 µg/mL (≈ 40.1 µM) | inactive | 20 mm | 18 mm |  |  |  | 
11 | COC(=O)[C@H](Cc1ccccc1)NC(=O)CSC1=CC(=O)c2cccc(OC)c2C1=O | 7.8 µg/mL (≈ 17.7 µM) | 7.8 µg/mL (≈ 17.7 µM) | inactive | 17 mm | 15 mm |  |  | 40 µM | 58 µM
12 | O=C1C=C(O)C(=O)c2ccccc21 [LAWSONE] | 125 µg/mL (≈ 718 µM) | 250 µg/mL (≈ 1440 µM) | inactive | 14 mm | 12 mm |  |  | > 100 µM | > 100 µM
13 | COC(=O)CCCNC(=O)CSC1=C(C)C(=O)c2ccccc2C1=O | 15.6 µg/mL (≈ 43.2 µM) | 15.6 µg/mL (≈ 43.2 µM) | inactive | 12 mm | 13 mm |  |  |  | 
14 | OC(Cn1cncn1)(Cn1cncn1)c1ccc(F)cc1F |  |  | inactive |  |  | inactive | inactive |  | 
15 | CC[C@H](C)[C@H](NC(=O)CSC1=C(OC)C(=O)c2ccccc2C1=O)C(=O)OC | 7.8 µg/mL (≈ 19.2 µM) | 7.8 µg/mL (≈ 19.2 µM) | inactive | 12 mm | 15 mm |  |  | 60 µM | 82 µM
16 | COC(=O)[C@@H](NC(=O)CSC1=CC(=O)c2cccc(OC)c2C1=O)C(C)C | 15.6 µg/mL (≈ 39.9 µM) | 15.6 µg/mL (≈ 39.9 µM) | inactive | 12 mm | 15 mm |  |  | 45 µM | > 100 µM
17 | COC(=O)[C@H](Cc1ccccc1)NC(=O)CSC1=C(C)C(=O)c2ccccc2C1=O | 15.6 µg/mL (≈ 36.8 µM) | 15.6 µg/mL (≈ 36.8 µM) | inactive | 16 mm | 13 mm |  |  |  | 
